Diaphorase inh = diaphorase inhibitors and chemical oxidizers, primary screen, counter-screen for diaphorase-coupled primary assays, biochemical, uHTS, resorufin fluorescence; inhibition, % at 20 µM; AID 1217, 2008; hit rate 0.69% among 190,000; diaphorase resazurin-to-resorufin fluorescence, NADH, 16 min; bacterial (C. kluyveri) enzyme, not human;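 active = primary screen inhibition at 20 µM above a set limit, cut at about 50% in these data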;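 note: plate controls were DMSO with full reaction for no effect and wells lacking NADH for full effect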
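System: Diaphorase enzyme from Clostridium kluyveri | Amount: Enzyme working solution with 0.14 U/mL diaphorase | Benchmarks: No-NADH positive control and DMSO neutral control | Signal: Fluorescence of resorufin formed from resazurin, Ex 544/Em 590 nm | Schedule: 16-min room-temperature incubation before reading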
G6PDH counter = L. mesenteroides G6PDH inhibitors, counter-screen for G6PDH-coupled screening assays, biochemical, Leuconostoc mesenteroides enzyme; Purified L. mesenteroides G6PDH, diaphorase/resazurin coupled fluorescence, 45 min; AID 1020, 2008; hit rate 0.12% among 200,000; glucose-6-phosphate dehydrogenase [Leuconostoc mesenteroides]; inhibition, % at 5 µM; in the data active = inhibition above about 50%
PfGluPho inh = PfG6PD enzyme inhibitors, primary screen, biochemical, fluorescence intensity, uHTS; PfGluPho enzyme, NADPH resazurin-diaphorase fluorescence; inhibition, % at 20 µM; hit rate 0.78% among 350,000; AID 504690, 2011;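 active = inhibition reaching at least a set limit at 20 µM in the primary screen, cut at about 59% in these data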;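 note: 0% = DMSO wells with substrate and 100% = DMSO wells lacking glucose-6-phosphate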
Diaph act CS = compounds boosting diaphorase resazurin reduction – biochemical, uHTS, resorufin fluorescence, counter-screen for diaphorase-coupled primary assays, primary screen; AID 1229, 2008; hit rate 0.005% among 190,000; activation factor at 20 µM; Diaphorase/resazurin coupled assay, 16 min; hits give high values; 1 = vehicle wells, 0 = NADH-free wells;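 active = diaphorase activity raised at least twofold by the compound at 20 µM; inactive = activation factor below 2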
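Material: Clostridium kluyveri diaphorase, purified enzyme; Quantity: enzyme 0.07 U/mL final; Medium: HEPES pH 7.4 buffer with MgCl2 and Tween 20; Dosing: single compound dose of 20 µM, 1% DMSO final; Schedule: 16 min reaction at room temperature; Measured by: red resorufin fluorescence at 544/590 nm excitation/emission.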
HKDC1 inh = HKDC1 hexokinase inhibitors, primary screen, biochemical, fluorescence, uHTS; recombinant HKDC1, G6PDH/diaphorase resazurin coupled fluorescence; inhibition, % at 20 µM; hit rate 0.16% among 340,000; AID 493160, 2011;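 active = inhibition above about 35% when tested at 20 µM, limit read from the data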;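 note: plate controls were DMSO wells with enzyme for no effect and DMSO wells lacking enzyme for full effect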
Target sequence (Q2TB90 whole entry, looked up): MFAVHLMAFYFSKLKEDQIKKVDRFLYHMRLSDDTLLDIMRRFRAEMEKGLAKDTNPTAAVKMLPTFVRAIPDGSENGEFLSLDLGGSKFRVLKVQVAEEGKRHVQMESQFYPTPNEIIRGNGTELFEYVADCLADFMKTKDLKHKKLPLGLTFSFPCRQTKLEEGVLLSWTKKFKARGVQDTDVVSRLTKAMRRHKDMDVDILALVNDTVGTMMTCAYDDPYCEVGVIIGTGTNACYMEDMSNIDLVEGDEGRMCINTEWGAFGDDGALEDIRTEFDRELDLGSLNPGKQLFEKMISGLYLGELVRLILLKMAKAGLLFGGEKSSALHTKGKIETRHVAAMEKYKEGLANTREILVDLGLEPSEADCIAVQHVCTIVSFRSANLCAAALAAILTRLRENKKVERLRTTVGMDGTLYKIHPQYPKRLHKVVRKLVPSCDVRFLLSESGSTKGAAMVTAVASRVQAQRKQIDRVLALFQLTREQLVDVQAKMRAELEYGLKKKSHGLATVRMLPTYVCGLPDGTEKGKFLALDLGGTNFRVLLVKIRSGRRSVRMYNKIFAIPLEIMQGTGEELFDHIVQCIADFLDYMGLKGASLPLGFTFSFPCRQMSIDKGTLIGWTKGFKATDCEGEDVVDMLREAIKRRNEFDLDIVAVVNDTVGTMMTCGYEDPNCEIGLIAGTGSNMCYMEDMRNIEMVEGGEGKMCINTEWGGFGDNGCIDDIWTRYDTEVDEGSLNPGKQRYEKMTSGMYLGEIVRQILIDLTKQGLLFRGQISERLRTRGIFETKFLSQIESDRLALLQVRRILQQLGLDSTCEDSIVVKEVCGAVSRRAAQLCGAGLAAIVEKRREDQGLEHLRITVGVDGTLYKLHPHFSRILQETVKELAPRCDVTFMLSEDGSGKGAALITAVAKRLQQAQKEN
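Test system: HK5 enzyme. Quantity: 5 µg/mL HK5 final. Reagent: glucose and ATP substrates. Schedule: 90 min reaction incubation at room temperature, dark. Technique: resazurin-to-resorufin fluorescence via G6PDH and diaphorase coupling, 525/613 nm. Control set: DMSO wells with and without enzyme mix.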
The depositor's hits bear a star; nt = no result given. The list is not random: actives were taken first. Their share in the collection is about 1.2%.

SMILES | Diaphorase inh | G6PDH counter | PfGluPho inh | Diaph act CS | HKDC1 inh
Oc1c(CN2CCOCC2)cc(COCc2ccccc2)c2cccnc12 | 53* | -4 | -27 | 0.5 | 5
CC(C)N(C(=O)Nc1ccc2nccnc2c1)C(C)C | 65* | 30 | 30 | 0.3 | 8
COc1cc(C(=O)ON=C2C(C)=CC(=O)C=C2C)cc(OC)c1OC | 76* | 2 | 50 | 0.2 | -1
Cc1nnc(NC(=O)c2ccc3c(c2)OCO3)s1 | 25 | 17 | 17 | 0.8 | -4
Cc1ccc(S(=O)(=O)N2C[C@@H](C)[C@]3(C2)[C@H](O)[C@H](OC(=O)NCc2ccccc2F)C[C@H]2C(=O)N(c4ccccc4)C(=O)[C@H]23)cc1 | nt | nt | 15 | nt | nt
O=C1Nc2cc(C(=O)NCCN3CCCCCC3)ccc2S/C1=C\c1ccccc1 | nt | nt | 89* | nt | 3
CCOC(=O)C(C)Sc1nc(-c2ccccc2)nc2ccccc12 (configuration not stated) | 8 | 3 | 10 | 0.9 | 11
Cc1cccc(C(=S)N2CCOCC2)n1 | nt | nt | -6 | nt | -3
COc1ccc(CNC(=O)C[C@@H]2C[C@H]3c4cc(NC(=O)NC5CCCC5)ccc4O[C@H]3[C@H](CO)O2)cc1 | nt | nt | -24 | nt | nt
CCN(Cc1cccs1)C(=O)CN1CCN(S(=O)(=O)c2ccc3c(c2)OCCCO3)CC1 | nt | nt | -8 | nt | 5
CCOC(=O)C(C)C(C)=O (configuration not stated) | nt | nt | 1 | nt | -5
CC(=O)NCCCNS(=O)(=O)c1ccc(C)cc1 | 67* | 0 | 5 | 0.3 | -6
O=C(O)COn1c(-c2ccccc2)nc2ccc([N+](=O)[O-])cc21 | 50* | 14 | 57 | 0.5 | 7
COC(=O)C1CC2=C(CCCC2=O)N(Cc2ccccc2)C1=O (configuration not stated) | nt | nt | 8 | nt | 4
COc1ccc(Cl)cc1N1C(=O)CN(Cc2cc(OC)c(OC)c(OC)c2)C1=S | nt | nt | 46 | nt | -2
CCOC(=O)C1=C(C)NC(C)=C(C(=O)OCC)C1c1cccc([N+](=O)[O-])c1 | nt | nt | 6 | nt | nt
CCOC(=O)CCCCCC(=O)Nc1ccc2c(c1)C(=O)N([C@H](C)CO)C[C@H](C)[C@@H](CN(C)C(=O)Nc1ccccc1)OCCCC[C@@H](C)O2 | nt | nt | 14 | nt | nt
CS(=O)CC(O)(c1ccc(F)cc1)C1CC1 (configuration not stated) | nt | nt | 0 | nt | nt
COCC1CCCCN1C(=O)c1cccc(OC2CCN(S(C)(=O)=O)CC2)c1 (configuration not stated) | nt | nt | -14 | nt | -2
CN1C(=O)CC(Nc2cccc3cccc(N)c23)C1=O (configuration not stated) | 67* | 22 | 64* | 0.3 | 16
COc1ccc(NS(=O)(=O)c2ccc(C)c(NC(=O)CNC(=O)c3ccco3)c2)cc1 | nt | nt | 8 | nt | -9
O=C(CN1C(=O)CNC1=O)Nc1ccc(Cl)cc1 | nt | nt | -1 | nt | -10
COc1cc(C2CC(=O)NC3=C2C(=O)CC(C)(C)C3)cc(OC)c1O (configuration not stated) | 21 | 50* | 3 | 0.8 | 5
O=C(NC(=S)N(CCCCO)C1CCCCC1)c1sc2ccccc2c1Cl | 72* | 8 | 20 | 0.3 | -7
c1ccc2c3c(cc(N4CCOCC4)c2c1)OC1(N2CCOCC2)CCCCC1O3 (configuration not stated) | 25 | 50* | 42 | 0.7 | 18
SMILES | Diaphorase inh | G6PDH counter | PfGluPho inh | Diaph act CS | HKDC1 inh
CCCCCCC(=O)N/N=C/c1ccc(Br)cc1 | 17 | -13 | 18 | 0.8 | -5
O=C(CCN1C(=O)C2C3C=CC(C4CC34)C2C1=O)Oc1cccc2cccnc12 (configuration not stated) | 24 | 53* | -13 | 0.8 | 6
CC(=O)N1CCN(S(=O)(=O)c2cccc(C(=O)Nc3ccccc3N3CCCC3)c2)CC1 | nt | nt | 0 | nt | 2
CNc1cccccc1=S | 20 | 13 | 65* | 0.8 | 18
COc1ccc(OC)c(CN2CCN(C(=O)c3ccc(S(=O)(=O)N4CCCCCC4)cc3)CC2)c1 | nt | nt | -10 | nt | nt
Cc1cn([C@H]2C[C@H](O)[C@@H](CNCc3ccccc3OCCCN3CCOCC3)O2)c(=O)[nH]c1=O | nt | nt | 13 | nt | nt
O=C(NCc1ccco1)c1sc(=S)n2c1[nH]c(=O)c1ccccc12 | 67* | 6 | 27 | 0.3 | 28
O=C1c2ccc3c4c(ccc(c24)C(=O)N1c1ccc(O)cc1)C(=O)N(c1ccc(O)cc1)C3=O | 11 | 10 | 29 | 0.9 | 56*
CC(C)N1CC=C2C(C#N)=C(N)C(C#N)(C#N)[C@H](c3ccoc3)[C@H]2C1 | 62* | 15 | nt | 0.4 | nt
Cc1ccc(NC(=S)Nc2ccc3nc(-c4ccccn4)c(-c4ccccn4)nc3c2)cc1C | 75* | 60* | 97* | 0.3 | 15
Oc1ccc(CN2CCCc3ccccc32)c2cccnc12 | 77* | -14 | 19 | 0.2 | -12
CCN(CCO)c1ncnc2c1sc1nc(C(C)C)c3c(c12)CC(C)(C)OC3 | 63* | 7 | 49 | 0.4 | 16
O=c1c2oc3ccccc3c2[nH]c(=S)n1-c1ccc(F)cc1 | 59* | -1 | 6 | 0.4 | -1
O=C(NCC(c1ccco1)N1CCCCC1)c1ccc(COc2ccc(Cl)cc2)cc1 (configuration not stated) | nt | nt | 22 | nt | -3
COc1ccc(-c2[nH]nc3c2C(c2ccsc2)C(C#N)=C(N)O3)cc1 (configuration not stated) | 26 | 4 | 1 | 0.7 | -3
O=C(CNc1ccc2ccccc2c1)N/N=C/c1cc2ccccc2nc1Cl | 52* | 4 | 31 | 0.5 | 13
O=C1CC(c2ccco2)Sc2nc3ccccc3n21 (configuration not stated) | 51* | 12 | 3 | 0.5 | 5
CN1c2ccccc2N(C)C1(C)c1cccc2ccccc12 | 59* | -4 | 32 | 0.4 | 28
COc1cc(NC(C)CCCNC(C)C)c2ncccc2c1OC (configuration not stated) | nt | nt | 37 | nt | 19
CC1=C(C)/C(=N\OS(=O)(=O)c2ccc(C)cc2)C=CC1=O | 101* | 32 | 108* | 0 | 15
Cc1ccc(-c2nc3ccccc3nc2-c2ccccc2)cc1 | nt | nt | 0 | nt | -1
Cc1ccc(O)c(CNc2cccc3cccnc23)c1 | 39 | 17 | 31 | 0.6 | 15
